Measurements: PMC2652250 (Biochemistry, 2008)
Several values for one entry are separate records, joined by “and”; a condition that tells them apart may be missing. Identical values can stand only once.

Legend:
[1] = biological target: cNTnC(C35S/C84S)·Ca^2+·cTnI147−163 (Homo sapiens, UniProt P19429+P63316, C35S/C84S); type: binding; settings: for chemical shift changes on titration (in words): 100 mM stock added to the NMR sample
[2] = Solubility and precipitation in aqueous solution / NMR samples during titration
[3] = biological target: cNTnC(C35S/C84S)·Ca^2+·cTnI144−163 (Homo sapiens, UniProt P19429+P63316, C35S/C84S); type: binding; settings: for drug-induced backbone amide chemical shift changes: 1.0 mM cNTnC(C35S/C84S), […] cTnI144−163, Figure 6; for Kd: global fit of HSQC chemical shift changes, pH 6.7, 30 °C; for chemical shift changes on titration (in words): 100 mM stock added to the NMR sample
[4] = biological target: cTnC·3Ca^2+·cTnI34−71·cTnI128−163; settings: cited from earlier work
[5] = biological target: sTnC·4Ca^2+·sTnI1−182·sTnT156−262; settings: cited from earlier work
[6] = biological target: cTnC·3Ca^2+·cTnI32−79·cTnI128−180; settings: cited from earlier work
[7] = system: perfused hearts; settings: cited from earlier work
[8] = system: skinned muscle fibers; settings: cited from earlier work
[9] = biological target: cTnI144−163 (Homo sapiens, UniProt P19429); test: 1D 1H NMR titration of levosimendan into free cTnI144−163 peptide; type: binding; settings: data not shown
[10] = biological target: cTnI147−163 (Homo sapiens, UniProt P19429); test: 1D 1H NMR titration of levosimendan into free cTnI147−163 peptide; type: binding; settings: data not shown
Summary of the method: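 Test compound stocks were made fresh in DMSO-d6 for every titration and shielded from light; concentrations were determined gravimetrically. […] 1D 1H spectra were recorded at 500 MHz.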

[11] = biological target: cNTnC(C35S/C84S)·Ca^2+ (Homo sapiens, UniProt P63316, C35S/C84S); test: 2D 1H-15N HSQC NMR titration of cNTnC; type: binding
[12] = system: cNTnC(WT)·Ca^2+; settings: WT isoform; cited from earlier work

Chain of cNTnC(C35S/C84S)·Ca^2+·cTnI144−163 (P19429 145-164, other chains not shown): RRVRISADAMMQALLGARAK

For CC1CC(=O)NN=C1c1ccc(N)cc1 (stereo not drawn) [AMDP, 6-(4-aminophenyl)-5-methyl-4,5-dihydro-3(2H)-pyridazinone], the Kd [1] was 6.5 mM, the “solubility in aqueous solution (in words)” value (“solubility” for short) [2] was “highly soluble in aqueous solution” and the “drug-induced backbone amide chemical shift changes” value [3] was no more than 20 Hz. The Kd [3] was 1.5 mM and ~1.5 mM.

In the case of CC1CC(=O)NN=C1c1ccc(-n2ccnc2)cc1 (stereo not drawn) [CI-930, 4,5-dihydro-6-[4-(1-imidazol-1-yl)phenyl]-5-methyl-4,5-dihydro-3(2H)-pyridazinone], the Kd [1] is reported as 11 mM, the “drug-induced backbone amide chemical shift changes” value [3] is reported as no more than 20 Hz and the Kd [3] is reported as 2.65 mM.

For CC1CC(=O)NN=C1c1ccc(Cl)cc1 (stereo not drawn) [CMDP, 6-(4-chlorophenyl)-5-methyl-4,5-dihydro-3(2H)-pyridazinone], the “drug-induced backbone amide chemical shift changes” value [3] was no more than 60 Hz.

With COc1ccc(C2=NNC(=O)CC2)cc1 [MPDP, 6-(4-methoxyphenyl)-4,5-dihydro-3(2H)-pyridazinone] the “chemical shift changes on titration (in words)” value [1] was “No chemical shift changes were observed” and the “chemical shift changes on titration (in words)” value [3] was “No chemical shift changes were observed”.

For NCCCCCCNS(=O)(=O)c1cccc2c(Cl)cccc12 [W7, N-(6-aminohexyl)-5-chloro-1-naphthalenesulfonamide], the Kd [4] is listed as roughly 500 µM.

For CC(C)(C)CC(C)(C)c1ccc(OCCOCCOCCOCCO)cc1 [anapoe, 2-[2-(2-{2-[4-(1,1,3,3-tetramethylbutyl)phenoxy]ethoxy}ethoxy)ethoxy]ethanol], the Kd [5] is given as roughly 640 µM.

With O=C1CCC(c2ccc(-n3ccnc3)cc2)=NN1 [imazodan, 4,5-dihydro-6-[4-(1-imidazol-1-yl)phenyl]-3(2H)-pyridazinone] the “chemical shift changes on titration (in words)” value [1] was “No chemical shift changes were observed” and the “chemical shift changes on titration (in words)” value [3] was “No chemical shift changes were observed”.

In the case of C[C@@H]1CC(=O)NN=C1c1ccc(NN=C(C#N)C#N)cc1 [levosimendan, (−)-[4-(1,4,5,6-tetrahydro-4-methyl-6-oxo-3-pyridazinyl)phenyl]hydrozonopropanedinitrile], the Kd [6] is given as no less than 200 µM, the “lowest concentration with multiple effects” value [7] is given as 0.3 µM and the “concentration of maximal effect” value [8] is given as 10 µM. For the same molecule, the “chemical shift change of the peptide in the presence of drug (in words)” value [9] was “no chemical shift change”, the “chemical shift change of the peptide in the presence of drug (in words)” value [10] was “no chemical shift change” and the “solubility” value [2] was “insoluble in aqueous solution”.

For Ac-RISADAMMQALLGARAK-NH2 [cTnI147−163], the “solubility” value [2] was “highly soluble in aqueous solution”, the stoichiometry of binding ([11]; C35S/C84S isoform) was 1/1 and the “equiv of peptide required to saturate the protein” value ([11]; solid peptide added, pH 6.7) was 3−3.5 equiv. For the same molecule, the stoichiometry of binding [12] was 1/1.
